Published values gathered from unrelated publications.

The IC50 of `COc1c2ccoc2cc2oc(=O)ccc12` is reported as 23.4 µM (HEp-2; cell growth or viability, WST-1; 48 h).
`O=C(Nc1ncc([N+](=O)[O-])s1)c1cccnc1` has an IC50 of greater than 100 µM (Chikungunya virus; viral replication, luciferase; BHK-21; 16 h).
The MIC of `COc1c(N2C[C@@H]3CCCN[C@@H]3C2)c(F)cc2c(=O)c(C(=O)O)cn(C3CC3)c12` is reported as greater than 4 µg/mL (Haemophilus influenzae; microbial growth).
For `Cc1ccc(C2CC2C(=O)NC(C(N)=O)c2ccccc2)cc1C` (stereo not drawn), the IC50 was greater than 100 µM (Chikungunya virus; viral replication, luciferase; BHK-21; 16 h).
For `CC(C)=CCC/C(C)=C/COc1cc(O)cc(O)c1C(=O)c1ccccc1`, the IC50 was 2330 µM (DPPH scavenging, absorbance; 30 min).
`Cc1c2ccncc2c(C)c2c1[nH]c1ccccc12` has an IC50 of 0.44 µM (THP-1; TNF-α release, inhibitor, ELISA; 17 h, LPS-stimulated).
For `O=C(Nc1ccc(O)cc1)c1ccccc1O`, the IC50 was greater than 100 µM (Chikungunya virus; viral replication, luciferase; BHK-21; 16 h).
`O=C(O)c1cn(C2CC2)c2cc(N3CCNCC3)c(F)cc2c1=O` gave an MIC of greater than 4 µg/mL (Haemophilus influenzae; microbial growth).
The IC50 of `O=C1O[C@H]([C@@H](O)CO)C(O)=C1O` is reported as 10.2 µM (DPPH scavenging).
With `O=c1c(O)c(-c2ccc(O[C@@H]3O[C@H](CO)[C@@H](O)[C@H](O)[C@H]3O)c(O)c2)oc2cc(O)cc(O)c12` the IC50 was 28.5 µg/mL (DPPH scavenging, absorbance).
For `C[C@]12CCC(=O)C(O)=C1CC[C@@H]1[C@@H]2CC[C@]2(C)C(=O)CC[C@@H]12`, the IC50 was greater than 20 µM (FaDu; cell growth or viability; 72 h).
With `O=c1c(O[C@@H]2O[C@H](CO)[C@H](O)[C@H](O)[C@H]2O)c(-c2ccc(O)c(O)c2)oc2cc(O)cc(O)c12` the IC50 was 142 µM (DPPH scavenging, absorbance; 30 min).
